Assay results taken from ChEMBL document CHEMBL1153124, “5-Lipoxygenase-activating protein inhibitors. Part 2: 3-{5-((S)-1-Acetyl-2,3-dihydro-1H-indol-2-ylmethoxy)-3-tert-butylsulfanyl-1-[4-(5-methoxy-pyrimidin-2-yl)-benzyl]-1H-indol-2-yl}-2,2-dimethyl-propionic acid (AM679)--a potent FLAP inhibitor” (Bioorg Med Chem Lett, 2010).

Molecular target: T1, Arachidonate 5-lipoxygenase-activating protein (Homo sapiens, UniProt P20292)
T1 sequence (P20292 whole entry): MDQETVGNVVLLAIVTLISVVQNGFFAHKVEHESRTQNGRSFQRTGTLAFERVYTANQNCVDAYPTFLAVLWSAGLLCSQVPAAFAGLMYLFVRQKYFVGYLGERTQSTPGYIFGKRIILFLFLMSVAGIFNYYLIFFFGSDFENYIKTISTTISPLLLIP
Assay: Binding affinity to FLAP in human PMN derived membrane
Assay type: cell membranes
Conditions: not given
How it was run: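 FLAP binding measured in membranes derived from human polymorphonuclear leukocytes (PMN). IC50 values are the average of n ≥ 3.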
In the case of `CC(=O)N1c2ccccc2C[C@H]1COc1ccc2c(c1)c(CCC(C)(C)C)c(CC(C)(C)C(=O)O)n2Cc1ccc(Cl)cc1`, the IC50 is reported as 4.7 nM. For `CC(C)(C)Sc1c(CC(C)(C)C(=O)O)n(Cc2ccc(Cl)cc2)c2ccc(OC[C@@H]3Cc4ccccc4N3)cc12`, the IC50 was 85 nM. In the case of `CC(=O)N1c2ccccc2C[C@H]1COc1ccc2c(c1)c(SC(C)(C)C)c(CC(C)(C)C(=O)O)n2Cc1ccc(-c2ccc(F)cn2)cc1`, the IC50 is reported as 1.7 nM. With `CC(=O)N1c2ccccc2C[C@H]1COc1ccc2c(c1)c(S(=O)(=O)C(C)(C)C)c(CC(C)(C)C(=O)O)n2Cc1ccc(Cl)cc1` the IC50 was 4.5 nM. `CC(C)(C)Sc1c(CC(C)(C)C(=O)O)n(Cc2ccc(Cl)cc2)c2ccc(OC[C@@H]3CCCN3)cc12` gave an IC50 greater than 10000 nM. `CC(C)(C)Sc1c(CC(C)(C)C(=O)O)n(Cc2ccc(Cl)cc2)c2ccc(OCC(N)=O)cc12` gave an IC50 of 38 nM. `CC(C)C(=O)N1CCC[C@H]1COc1ccc2c(c1)c(SC(C)(C)C)c(CC(C)(C)C(=O)O)n2Cc1ccc(Cl)cc1` showed an IC50 of 186 nM. In the case of `CC(=O)N1c2ccccc2C[C@H]1COc1ccc2c(c1)c(Cc1ccccc1)c(CC(C)(C)C(=O)O)n2Cc1ccc(Cl)cc1`, the IC50 is reported as 15.2 nM. For `CC(C)(C)OC(=O)N1CCC[C@H]1COc1ccc2c(c1)c(SC(C)(C)C)c(CC(C)(C)C(=O)O)n2Cc1ccc(Cl)cc1`, the IC50 was 1110 nM. In the case of `CC(C)(C)Sc1c(CC(C)(C)C(=O)O)n(Cc2ccc(Cl)cc2)c2ccc(OC[C@@H]3CCC(=O)N3)cc12`, the IC50 is reported as 616 nM. Compound `CC(=O)N1c2ccccc2C[C@H]1COc1ccc2c(c1)c(C(=O)C(C)(C)C)c(CC(C)(C)C(=O)O)n2Cc1ccc(Cl)cc1` has an IC50 of 19 nM. In the case of `CC(=O)N1c2ccccc2C[C@H]1COc1ccc2c(c1)c(CC(C)C)c(CC(C)(C)C(=O)O)n2Cc1ccc(Cl)cc1`, the IC50 is reported as 35 nM. For `COc1nc(-c2ccc(Cn3c(CC(C)(C)C(=O)O)c(SC(C)(C)C)c4cc(OC[C@@H]5Cc6ccccc6N5C(C)=O)ccc43)cc2)cs1`, the IC50 was 2.5 nM. For `CC(=O)N1c2ccccc2C[C@H]1COc1ccc2c(c1)c(C(=O)c1ccccc1)c(CC(C)(C)C(=O)O)n2Cc1ccc(Cl)cc1`, the IC50 was greater than 10000 nM. Compound `CC(C)(C)Sc1c(CC(C)(C)C(=O)O)n(Cc2ccc(Cl)cc2)c2ccc(OC[C@@H]3CCCN3C(=O)C3CC3)cc12` has an IC50 of 50 nM. With `CC(C)(C)OC(=O)N1CCC[C@@H]1COc1ccc2c(c1)c(SC(C)(C)C)c(CC(C)(C)C(=O)O)n2Cc1ccc(Cl)cc1` the IC50 was 1810 nM.

System: not listed separately
Assay: Inhibition of LTB4 production in calcium ionophore A23187 treated human leukocytes
Assay type: functional, cell-based
Conditions: Leukocyte
How it was run: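 Human leukocytes challenged with calcium ionophore; LTB4 produced by the cells was measured. IC50 is the average of n ≥ 3.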
Work on `CC(=O)N1c2ccccc2C[C@H]1COc1ccc2c(c1)c(CCC(C)(C)C)c(CC(C)(C)C(=O)O)n2Cc1ccc(Cl)cc1` yielded an IC50 of 4.2 nM. Work on `CC(C)(C)Sc1c(CC(C)(C)C(=O)O)n(Cc2ccc(Cl)cc2)c2ccc(OC[C@@H]3Cc4ccccc4N3)cc12` yielded an IC50 of 4.1 nM. In the case of `CC(=O)N1c2ccccc2C[C@H]1COc1ccc2c(c1)c(SC(C)(C)C)c(CC(C)(C)C(=O)O)n2Cc1ccc(-c2ccc(F)cn2)cc1`, the IC50 is reported as 0.5 nM. For `CC(=O)N1c2ccccc2C[C@H]1COc1ccc2c(c1)c(S(=O)(=O)C(C)(C)C)c(CC(C)(C)C(=O)O)n2Cc1ccc(Cl)cc1`, the IC50 was 19 nM. `CC(C)(C)Sc1c(CC(C)(C)C(=O)O)n(Cc2ccc(Cl)cc2)c2ccc(OC[C@@H]3CCCN3)cc12` gave an IC50 of 2780 nM. Compound `CC(C)(C)Sc1c(CC(C)(C)C(=O)O)n(Cc2ccc(Cl)cc2)c2ccc(OCC(N)=O)cc12` has an IC50 of 28 nM. With `CC(C)C(=O)N1CCC[C@H]1COc1ccc2c(c1)c(SC(C)(C)C)c(CC(C)(C)C(=O)O)n2Cc1ccc(Cl)cc1` the IC50 was 51 nM. For `CC(=O)N1c2ccccc2C[C@H]1COc1ccc2c(c1)c(Cc1ccccc1)c(CC(C)(C)C(=O)O)n2Cc1ccc(Cl)cc1`, the IC50 was 1.5 nM. Compound `CC(C)(C)OC(=O)N1CCC[C@H]1COc1ccc2c(c1)c(SC(C)(C)C)c(CC(C)(C)C(=O)O)n2Cc1ccc(Cl)cc1` has an IC50 of 29 nM. `CC(C)(C)Sc1c(CC(C)(C)C(=O)O)n(Cc2ccc(Cl)cc2)c2ccc(OC[C@@H]3CCC(=O)N3)cc12` showed an IC50 of 108 nM. Work on `CC(=O)N1c2ccccc2C[C@H]1COc1ccc2c(c1)c(C(=O)C(C)(C)C)c(CC(C)(C)C(=O)O)n2Cc1ccc(Cl)cc1` yielded an IC50 of 1.3 nM. `CC(=O)N1c2ccccc2C[C@H]1COc1ccc2c(c1)c(CC(C)C)c(CC(C)(C)C(=O)O)n2Cc1ccc(Cl)cc1` gave an IC50 of 0.5 nM. For `COc1nc(-c2ccc(Cn3c(CC(C)(C)C(=O)O)c(SC(C)(C)C)c4cc(OC[C@@H]5Cc6ccccc6N5C(C)=O)ccc43)cc2)cs1`, the IC50 was 0.6 nM. In the case of `CC(=O)N1c2ccccc2C[C@H]1COc1ccc2c(c1)c(C(=O)c1ccccc1)c(CC(C)(C)C(=O)O)n2Cc1ccc(Cl)cc1`, the IC50 is reported as 263 nM. With `CC(C)(C)Sc1c(CC(C)(C)C(=O)O)n(Cc2ccc(Cl)cc2)c2ccc(OC[C@@H]3CCCN3C(=O)C3CC3)cc12` the IC50 was 8 nM. With `CC(C)(C)OC(=O)N1CCC[C@@H]1COc1ccc2c(c1)c(SC(C)(C)C)c(CC(C)(C)C(=O)O)n2Cc1ccc(Cl)cc1` the IC50 was 193 nM.

System: Blood
Assay: Inhibition of LTB4 production in calcium ionophore treated A23187 human whole blood after 15 mins
Assay type: functional, tissue-based
Conditions: 0.25 h
In the case of `CC(=O)N1c2ccccc2C[C@H]1COc1ccc2c(c1)c(CCC(C)(C)C)c(CC(C)(C)C(=O)O)n2Cc1ccc(Cl)cc1`, the IC50 is reported as 405 nM. With `CC(C)(C)Sc1c(CC(C)(C)C(=O)O)n(Cc2ccc(Cl)cc2)c2ccc(OC[C@@H]3Cc4ccccc4N3)cc12` the IC50 was 1430 nM. With `CC(=O)N1c2ccccc2C[C@H]1COc1ccc2c(c1)c(SC(C)(C)C)c(CC(C)(C)C(=O)O)n2Cc1ccc(-c2ccc(F)cn2)cc1` the IC50 was 235 nM. In the case of `CC(=O)N1c2ccccc2C[C@H]1COc1ccc2c(c1)c(S(=O)(=O)C(C)(C)C)c(CC(C)(C)C(=O)O)n2Cc1ccc(Cl)cc1`, the IC50 is reported as 1740 nM. Work on `CC(C)(C)Sc1c(CC(C)(C)C(=O)O)n(Cc2ccc(Cl)cc2)c2ccc(OCC(N)=O)cc12` yielded an IC50 of 2140 nM. With `CC(C)C(=O)N1CCC[C@H]1COc1ccc2c(c1)c(SC(C)(C)C)c(CC(C)(C)C(=O)O)n2Cc1ccc(Cl)cc1` the IC50 was 5660 nM. `CC(=O)N1c2ccccc2C[C@H]1COc1ccc2c(c1)c(Cc1ccccc1)c(CC(C)(C)C(=O)O)n2Cc1ccc(Cl)cc1` gave an IC50 of 428 nM. Work on `CC(C)(C)OC(=O)N1CCC[C@H]1COc1ccc2c(c1)c(SC(C)(C)C)c(CC(C)(C)C(=O)O)n2Cc1ccc(Cl)cc1` yielded an IC50 of 17200 nM. In the case of `CC(C)(C)Sc1c(CC(C)(C)C(=O)O)n(Cc2ccc(Cl)cc2)c2ccc(OC[C@@H]3CCC(=O)N3)cc12`, the IC50 is reported as 9020 nM. With `CC(=O)N1c2ccccc2C[C@H]1COc1ccc2c(c1)c(C(=O)C(C)(C)C)c(CC(C)(C)C(=O)O)n2Cc1ccc(Cl)cc1` the IC50 was 521 nM. Work on `CC(=O)N1c2ccccc2C[C@H]1COc1ccc2c(c1)c(CC(C)C)c(CC(C)(C)C(=O)O)n2Cc1ccc(Cl)cc1` yielded an IC50 of 200 nM. Compound `COc1nc(-c2ccc(Cn3c(CC(C)(C)C(=O)O)c(SC(C)(C)C)c4cc(OC[C@@H]5Cc6ccccc6N5C(C)=O)ccc43)cc2)cs1` has an IC50 of 573 nM. Work on `CC(=O)N1c2ccccc2C[C@H]1COc1ccc2c(c1)c(C(=O)c1ccccc1)c(CC(C)(C)C(=O)O)n2Cc1ccc(Cl)cc1` yielded an IC50 of 63100 nM. With `CC(C)(C)Sc1c(CC(C)(C)C(=O)O)n(Cc2ccc(Cl)cc2)c2ccc(OC[C@@H]3CCCN3C(=O)C3CC3)cc12` the IC50 was 885 nM. In the case of `CC(C)(C)OC(=O)N1CCC[C@@H]1COc1ccc2c(c1)c(SC(C)(C)C)c(CC(C)(C)C(=O)O)n2Cc1ccc(Cl)cc1`, the IC50 is reported as 67800 nM.

Molecular target: Cytochrome P450 2C9 (Homo sapiens, UniProt P11712)
Sequence (P11712 whole entry): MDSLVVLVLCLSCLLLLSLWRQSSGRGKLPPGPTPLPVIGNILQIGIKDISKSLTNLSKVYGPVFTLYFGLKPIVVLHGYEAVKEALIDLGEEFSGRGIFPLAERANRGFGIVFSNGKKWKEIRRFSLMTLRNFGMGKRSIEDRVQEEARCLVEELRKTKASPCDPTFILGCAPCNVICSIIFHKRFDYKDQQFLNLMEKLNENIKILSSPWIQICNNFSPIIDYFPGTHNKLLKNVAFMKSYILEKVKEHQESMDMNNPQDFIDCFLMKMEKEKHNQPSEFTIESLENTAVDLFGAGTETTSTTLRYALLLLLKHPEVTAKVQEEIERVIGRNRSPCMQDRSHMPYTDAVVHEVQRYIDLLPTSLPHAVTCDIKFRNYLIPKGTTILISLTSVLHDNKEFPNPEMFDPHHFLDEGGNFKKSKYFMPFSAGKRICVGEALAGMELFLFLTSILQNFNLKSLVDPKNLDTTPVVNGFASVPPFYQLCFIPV
Assay: Inhibition of CYP2C9
Assay type: ADME
Conditions: not given
`CC(C)(C)Sc1c(CC(C)(C)C(=O)O)n(Cc2ccc(Cl)cc2)c2ccc(OCc3ccc4ccccc4n3)cc12` [QUIFLAPON] gave an IC50 of 500 nM.

Molecular target: CYP3A4 (Homo sapiens, UniProt P08684)
Sequence (P08684 whole entry): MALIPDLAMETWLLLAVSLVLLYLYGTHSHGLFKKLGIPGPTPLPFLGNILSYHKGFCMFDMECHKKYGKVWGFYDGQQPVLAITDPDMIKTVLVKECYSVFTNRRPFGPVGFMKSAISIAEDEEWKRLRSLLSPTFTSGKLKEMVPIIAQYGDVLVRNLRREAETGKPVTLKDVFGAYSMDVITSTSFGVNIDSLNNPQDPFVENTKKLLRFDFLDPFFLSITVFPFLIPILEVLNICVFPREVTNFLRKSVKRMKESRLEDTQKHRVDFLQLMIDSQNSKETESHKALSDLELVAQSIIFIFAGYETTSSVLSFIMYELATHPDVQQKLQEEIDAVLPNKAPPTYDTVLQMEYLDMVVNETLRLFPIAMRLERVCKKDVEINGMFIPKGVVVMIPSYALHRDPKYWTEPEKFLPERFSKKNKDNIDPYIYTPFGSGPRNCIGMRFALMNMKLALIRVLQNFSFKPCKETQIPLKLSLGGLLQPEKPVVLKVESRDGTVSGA
Assay: Inhibition of CYP3A4 at 10 uM
Assay type: ADME
Conditions: not given
For `CC(=O)N1c2ccccc2C[C@H]1COc1ccc2c(c1)c(CCC(C)(C)C)c(CC(C)(C)C(=O)O)n2Cc1ccc(Cl)cc1`, the inhibition at 10 µM was greater than 80%. In the case of `CC(=O)N1c2ccccc2C[C@H]1COc1ccc2c(c1)c(Cc1ccccc1)c(CC(C)(C)C(=O)O)n2Cc1ccc(Cl)cc1`, the inhibition at 10 µM is reported as greater than 80%. `CC(=O)N1c2ccccc2C[C@H]1COc1ccc2c(c1)c(CC(C)C)c(CC(C)(C)C(=O)O)n2Cc1ccc(Cl)cc1` showed an inhibition at 10 µM greater than 80%.

Molecular target: CYP2C9 (Homo sapiens, UniProt P11712)
Sequence (P11712 whole entry): as the sequence (P11712 whole entry) above
Assay: Inhibition of CYP2C9 at 10 uM
Assay type: ADME
Conditions: not given
`CC(=O)N1c2ccccc2C[C@H]1COc1ccc2c(c1)c(CCC(C)(C)C)c(CC(C)(C)C(=O)O)n2Cc1ccc(Cl)cc1` showed an inhibition at 10 µM greater than 80%. For `CC(=O)N1c2ccccc2C[C@H]1COc1ccc2c(c1)c(Cc1ccccc1)c(CC(C)(C)C(=O)O)n2Cc1ccc(Cl)cc1`, the inhibition at 10 µM was greater than 80%. Work on `CC(=O)N1c2ccccc2C[C@H]1COc1ccc2c(c1)c(CC(C)C)c(CC(C)(C)C(=O)O)n2Cc1ccc(Cl)cc1` yielded an inhibition at 10 µM greater than 80%.
